The values that follow come from ChEMBL document CHEMBL1146850, “Dithiocarbamic acid esters as anticancer agent. Part 1: 4-substituted-piperazine-1-carbodithioic acid 3-cyano-3,3-diphenyl-propyl esters” (Bioorg Med Chem Lett, 2006).

For data set [1], the system named is Bel-7402. In words: Antiproliferative activity against human Bel7402 cells at 33 uM by SRB assay. The data set is classed as functional. The method, boiled down:
(§1)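 Bel-7402 cells kept in RPMI-1640 with 10% FBS, penicillin 100 U/mL and streptomycin at 37 °C under humidified CO2. Exponentially growing cells seeded at 1–2.5 × 10^4 cells/mL. Compound added 24 h later, with medium only for controls. Incubation 48 h, then viable cells counted by SRB. Screened at four concentrations, with single-concentration data given at 33.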
A general note: The SRB assay estimates cell density from bound dye.

The subject of data set [2] is HL-60. In words: Antiproliferative activity against human HL60 cells at 33 uM by MTT assay. The data set is classed as functional. The method, boiled down:
(§2)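 HL-60 cells kept in RPMI-1640 with 10% FBS, penicillin 100 U/mL and streptomycin at 37 °C under humidified CO2. Exponentially growing cells seeded at 1–2.5 × 10^4 cells/mL. Compound added after 24 h, with medium-only controls. Exposure 48 h, then viable cells read by MTT at 570 nm absorbance. Screened at four concentrations, with single-concentration data given at 33.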

In data set [3] the test system is Bel-7402. The experiment in a line: Antiproliferative activity against human Bel7402 cells by SRB assay. It is filed as functional, cell-based. The method, boiled down:
as §1

For data set [4], the system named is HL-60. The experiment in a line: Antiproliferative activity against human HL60 cells by MTT assay. The data set is classed as functional, cell-based. The method, boiled down:
as §2

The test system of data set [5] is Rattus norvegicus. In words: Toxicity in rat at 10 g/kg after 10 days assessed as change in body weight relative to control. Particulars: in vivo, 10000 mg/kg, 240 h; call rule not given here.
The next data set concerns BGC-823. The experiment in a line: Antiproliferative activity against human BGC823 cells implanted in nude mouse. The data set is classed as functional.
In a further data set the test system is CCRF S-180. The experiment in a line: Antiproliferative activity against mouse S180 cells. It is filed as functional.
The subject of the next data set is H22. The experiment in a line: Antiproliferative activity against mouse H22 cells. It is filed as functional.
The subject of data set [6] is Rattus norvegicus. The experiment in a line: Toxicity in rat at 10 g/kg after 10 days. The note with it: in vivo, 10000 mg/kg, 240 h.

Broadly, the inhibition is the change of the read-out against control, counted positive when it falls. For orientation: IC50 means the point on the concentration scale where inhibition reaches its midpoint.

As for `N#CC(CCSC(=S)N1CCN(C(=O)CCBr)CC1)(c1ccccc1)c1ccccc1`, the results for the inhibition at 33 µM in the data set on Bel-7402 [1] and in the data set on HL-60 [2] were 23.4% and 82.2%, respectively.
The corresponding values for `COc1cccc(N2CCN(C(=S)SCCC(C#N)(c3ccccc3)c3ccccc3)CC2)c1` are 15.5% and 9.8%.
Regarding `N#CC(CCSC(=S)N1CCN(S(=O)(=O)c2ccccc2[N+](=O)[O-])CC1)(c1ccccc1)c1ccccc1`, the inhibition at 33 µM in the data set with Bel-7402 [1] and with HL-60 [2] was 0% throughout.
`N#CC(CCSC(=S)N1CCN(c2cccc(Cl)c2)CC1)(c1ccccc1)c1ccccc1`: the inhibition at 33 µM in the data set on Bel-7402 [1] was 0%; in the data set with HL-60 [2], 4.2%.
The corresponding values for `N#CC(CCSC(=S)N1CCN(C(=O)CCCl)CC1)(c1ccccc1)c1ccccc1` are 22% and 43.3%.
The corresponding values for `N#CC(CCSC(=S)N1CCN(c2ncccn2)CC1)(c1ccccc1)c1ccccc1` are 33.2% and 24.2%.
On the same counts, the results for `COc1ccccc1N1CCN(C(=S)SCCC(C#N)(c2ccccc2)c2ccccc2)CC1` are 0% and 4.8%.
As to `CCN1CCN(C(=S)SCCC(C#N)(c2ccccc2)c2ccccc2)CC1`, the inhibition at 33 µM was 4.97% in the data set with Bel-7402 [1] and -7.81% in the data set with HL-60 [2].
The corresponding values for `N#CC(CCSC(=S)N1CCN(C(=O)c2ccco2)CC1)(c1ccccc1)c1ccccc1` are 17.7% and 30.4%.
On the same counts, the results for `N#CC(CCSC(=S)N1CCN(c2ccc([N+](=O)[O-])cc2)CC1)(c1ccccc1)c1ccccc1` are 2.2% and 7.8%.
On the same counts, the results for `COc1ccc(N2CCN(C(=S)SCCC(C#N)(c3ccccc3)c3ccccc3)CC2)cc1` are 14.9% and 8.5%.
On to `CCCCCCN1CCN(C(=S)SCCC(C#N)(c2ccccc2)c2ccccc2)CC1`, for which the inhibition at 33 µM in the data set with Bel-7402 [1] was 12.7%; with HL-60 [2] it was 2.57%.
On the same counts, the results for `CS(=O)(=O)OCCC(=O)N1CCN(C(=S)SCCC(C#N)(c2ccccc2)c2ccccc2)CC1` are 1.09% and 0%.
The corresponding values for `N#CC(CCSC(=S)N1CCN(S(=O)(=O)c2c(Cl)cccc2Cl)CC1)(c1ccccc1)c1ccccc1` are 0% and 0%.
The corresponding values for `N#CC(CCSC(=S)N1CCN(CCCl)CC1)(c1ccccc1)c1ccccc1` are 28.7% and 53.6%.
Regarding `N#CC(CCSC(=S)N1CCN(c2ccc(Cl)c(Cl)c2)CC1)(c1ccccc1)c1ccccc1`, the inhibition at 33 µM was determined as 23.3% in the data set with Bel-7402 [1] and 0.7% with HL-60 [2].
The corresponding values for `CCCCN1CCN(C(=S)SCCC(C#N)(c2ccccc2)c2ccccc2)CC1` are 11% and -13.5%.
In the case of `N#CC(CCSC(=S)N1CCN(C(c2ccccc2)c2ccc(Cl)cc2)CC1)(c1ccccc1)c1ccccc1` (centres undefined), the inhibition at 33 µM with Bel-7402 [1] came out at 18%; in the data set with HL-60 [2], 2.7%.
The corresponding values for `CCOC(=O)N1CCN(C(=S)SCCC(C#N)(c2ccccc2)c2ccccc2)CC1` are 35% and 0%.
Turning to `N#CC(CCSC(=S)N1CCNCC1)(c1ccccc1)c1ccccc1`, the inhibition at 33 µM in the data set with Bel-7402 [1] was determined as 95.5%; in the data set on HL-60 [2], 98.7%. The IC50 in the data set on Bel-7402 [3] was 11.5 µM; in the data set on HL-60 [4], 5.3 µM.
For the molecule `N#CC(CCSC(=S)N1CCN(c2ccc(F)cc2)CC1)(c1ccccc1)c1ccccc1`, the inhibition at 33 µM in the data set with Bel-7402 [1] came out at 15.9%; in the data set on HL-60 [2] it was 0%.
On the same counts, the results for `N#CC(CCSC(=S)N1CCN(S(=O)(=O)c2ccc(F)cc2)CC1)(c1ccccc1)c1ccccc1` are 9.7% and 0%.
On to `COc1ccc(S(=O)(=O)N2CCN(C(=S)SCCC(C#N)(c3ccccc3)c3ccccc3)CC2)cc1`, for which the inhibition at 33 µM with Bel-7402 [1] turned out to be 5.4%; in the data set with HL-60 [2], 1.5%.
Consider `N#CC(CCSC(=S)N1CCN(c2cccc(C(F)(F)F)c2)CC1)(c1ccccc1)c1ccccc1`, for which the inhibition at 33 µM with Bel-7402 [1] stood at 26.3%; in the data set on HL-60 [2], 8.5%.
For `N#CC(CCSC(=S)N1CCN(c2ccccc2Cl)CC1)(c1ccccc1)c1ccccc1`, the inhibition at 33 µM in the data set with Bel-7402 [1] and with HL-60 [2] was 0% in each case.
On to `N#CC(CCSC(=S)N1CCN(c2ccccc2)CC1)(c1ccccc1)c1ccccc1`, for which the figures for the inhibition at 33 µM in the data set on Bel-7402 [1] and in the data set with HL-60 [2] were 0% and 10.5%, respectively.
On the same counts, the results for `N#CC(CCSC(=S)N1CCN(c2ccccn2)CC1)(c1ccccc1)c1ccccc1` are 22.6% and 31.8%.
The corresponding values for `N#CC(CCSC(=S)N1CCN(S(=O)(=O)c2cccc(C(F)(F)F)c2)CC1)(c1ccccc1)c1ccccc1` are 0% and 0%.
On the same counts, the results for `N#CC(CCSC(=S)N1CCN(c2ccccc2F)CC1)(c1ccccc1)c1ccccc1` are 4.3% and 0%.
In the case of `N#CC(CCSC(=S)N1CCN(S(=O)(=O)c2ccc([N+](=O)[O-])cc2)CC1)(c1ccccc1)c1ccccc1`, the figures for the inhibition at 33 µM in the data set with Bel-7402 [1] and in the data set on HL-60 [2] were 0.2% and 0%, respectively.
`CS(=O)(=O)N1CCN(C(=S)SCCC(C#N)(c2ccccc2)c2ccccc2)CC1`: the inhibition at 33 µM in the data set on Bel-7402 [1] was found to be 13.4%; in the data set on HL-60 [2], 24.9%.
The corresponding values for `N#CC(CCSC(=S)N1CCN(S(=O)(=O)c2cccc([N+](=O)[O-])c2)CC1)(c1ccccc1)c1ccccc1` are 5.5% and 0%.
`N#CC(CCSC(=S)N1CCN(CCO)CC1)(c1ccccc1)c1ccccc1`: the inhibition at 33 µM in the data set with Bel-7402 [1] came out at 57.7%; in the data set on HL-60 [2], 92.5%. The figures for the half-inhibitory concentration (IC50) in the data set on Bel-7402 [3] and with HL-60 [4] were 11.7 µM and 24.5 µM, respectively.
As to `N#CC(CCSC(=S)N1CCN(S(=O)(=O)c2ccccc2)CC1)(c1ccccc1)c1ccccc1`, the inhibition at 33 µM in the data set on Bel-7402 [1] and in the data set with HL-60 [2] was 0% each time.
For the molecule `CN1CCN(C(=S)SCCC(C#N)(c2ccccc2)c2ccccc2)CC1`, the inhibition at 33 µM worked out at 75.2% in the data set with Bel-7402 [1] and 79% in the data set on HL-60 [2]. The IC50 in the data set with Bel-7402 [3] worked out at 27.1 µM; with HL-60 [4], 9.9 µM.
With `N#CC(CCSC(=S)N1CCN(Cc2ccccc2)CC1)(c1ccccc1)c1ccccc1`, the inhibition at 33 µM in the data set with Bel-7402 [1] turned out to be 4.7%; in the data set on HL-60 [2], 12.5%.
The corresponding values for `Cc1ccccc1N1CCN(C(=S)SCCC(C#N)(c2ccccc2)c2ccccc2)CC1` are 0% and 0%.
The corresponding values for `Cc1ccc(Cl)cc1N1CCN(C(=S)SCCC(C#N)(c2ccccc2)c2ccccc2)CC1` are 14.6% and 0%.
The corresponding values for `N#CC(CCSC(=S)N1CCN(Cc2ccc3c(c2)OCO3)CC1)(c1ccccc1)c1ccccc1` are 16.6% and 0%.
Regarding `CN1CCN(C(=S)SCCC(C#N)(c2ccccc2)c2ccccc2)CC1.Cl`, the Activity result in the data set with Rattus norvegicus [5] is on record as “Not Active”; in the data set on BGC-823, 18.1%; in the data set with CCRF S-180 it was 46.4%; in the data set on H22, 39.3%; with Rattus norvegicus [6], “Not Active”.
